Data as given in ChEMBL document CHEMBL1154766, “Synthesis and biological evaluation of new podophyllic aldehyde derivatives with cytotoxic and apoptosis-inducing activities” (2010).
Active and inactive are the calls of the source. The calls are words filed in the database; no cut-off is given here.

What was measured:
HT-29 [1] = test: Cell cycle arrest in human HT-29 cells assessed as accumulation at G2/M phase at 1 uM after 48 hrs by flow cytometry; assay type: functional
Procedure, shortened: (§1)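 HT-29 cells incubated at 1 μM for 24, 48 or 72 h alongside untreated controls. (3-5) × 10⁵ cells fixed overnight in 70% ethanol at 4 °C, PBS-washed three times, then treated 1 h at room temperature with 1 mg/mL RNase A and 20 μg/mL propidium iodide. DNA content read by flow cytometry; apoptosis taken as % cells in sub-G1 peak. Representative of three independent experiments.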

HT-29 [2] = test: Cell cycle arrest in human HT-29 cells assessed as accumulation at G2/M phase at 1 uM after 72 hrs by flow cytometry; assay type: functional; procedure, shortened: as §1
HT-29 [3] = test: Induction of apoptosis in human HT-29 cells assessed as accumulation at subG1 phase at 1 uM after 24 hrs by flow cytometry; assay type: functional; procedure, shortened: as §1
HT-29 [4] = test: Induction of apoptosis in human HT-29 cells assessed as accumulation at subG1 phase at 1 uM after 72 hrs by flow cytometry; assay type: functional; procedure, shortened: as §1
HT-29 [5] = test: Cell cycle arrest in human HT-29 cells assessed as accumulation at S phase at 1 uM after 72 hrs by flow cytometry; assay type: functional; procedure, shortened: as §1
HT-29 [6] = test: Cell cycle arrest in human HT-29 cells assessed as accumulation at S phase at 1 uM after 24 hrs by flow cytometry; assay type: functional; procedure, shortened: as §1
HT-29 [7] = test: Cytotoxicity against human HT-29 cells after 72 hrs by SRB assay; assay type: functional; conditions: HT-29, 72 h
Procedure, shortened: (§2)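 SRB growth assay: 5 × 10³ cells/well in RPMI, attached 18 h drug-free, then compound added in DMSO/H₂O 3:7 for 72 h. Fixed with cold 50% TCA 60 min at 4 °C, stained 0.4% SRB in 1% acetic acid 10 min, bound dye solubilized in Tris, OD 490 nm. GI50 from 100[(T−T0)/(C−T0)] = 50; mean of triplicates.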

HT-29 [8] = test: Cell cycle arrest in human HT-29 cells assessed as accumulation at G0/G1 phase at 1 uM after 72 hrs by flow cytometry; assay type: functional; procedure, shortened: as §1
HT-29 [9] = test: Induction of microtubule disruption in human HT-29 cells at 1 uM after 24 hrs; assay type: cell-based
Procedure, shortened: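 HT-29 cells on poly-L-lysine coverslips exposed to 1 μM for 24 h, washed in HPEM (pH 6.6), fixed with 4% paraformaldehyde 15 min, permeabilized with 0.5% Triton X-100. Anti-α-tubulin mouse monoclonal (1:150, 1 h) then CY3 anti-mouse IgG (1 h, 4 °C); nuclei DAPI-stained; imaged by confocal microscopy. Representative of at least three experiments.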

HT-29 [10] = test: Induction of apoptosis in human HT-29 cells assessed as accumulation at subG1 phase at 1 uM after 48 hrs by flow cytometry; assay type: functional; procedure, shortened: as §1
A549 = test: Cytotoxicity against human A549 cells after 72 hrs by SRB assay; assay type: functional; conditions: A549, 72 h; procedure, shortened: as §2
HT-29 [11] = test: Cell cycle arrest in human HT-29 cells assessed as accumulation at G0/G1 phase at 1 uM after 24 hrs by flow cytometry; assay type: functional; procedure, shortened: as §1
HT-29 [12] = test: Cell cycle arrest in human HT-29 cells assessed as accumulation at S phase at 1 uM after 48 hrs by flow cytometry; assay type: functional; procedure, shortened: as §1
HT-29 [13] = test: Cell cycle arrest in human HT-29 cells assessed as accumulation at G0/G1 phase at 1 uM after 48 hrs by flow cytometry; assay type: functional; procedure, shortened: as §1
HT-29 [14] = test: Cell cycle arrest in human HT-29 cells assessed as accumulation at G2/M phase at 1 uM after 24 hrs by flow cytometry; assay type: functional; procedure, shortened: as §1
MDA-MB-231 = test: Cytotoxicity against human MDA-MB-231 cells after 72 hrs by SRB assay; assay type: functional; conditions: MDA-MB-231, 72 h; procedure, shortened: as §2

SMILES	Activity (HT-29 [1])	Activity (HT-29 [2])	Activity (HT-29 [3])	Activity (HT-29 [4])	Activity (HT-29 [5])	Activity (HT-29 [6])	GI50 (HT-29 [7])	Activity (HT-29 [8])	Activity (HT-29 [9])	Activity (HT-29 [10])	GI50 (A549)	Activity (HT-29 [11])	Activity (HT-29 [12])	Activity (HT-29 [13])	Activity (HT-29 [14])	GI50 (MDA-MB-231)
COc1cc([C@@H]2c3cc4c(cc3C=C(C=O)[C@H]2C(=O)OCCCBr)OCO4)cc(OC)c1OC	18.1%	0.4%	29.2%	67.7%	0.3%	9.7%	140 nM	31.6%	inactive	34.6%	130 nM	46.9%	8.4%	38.9%	14.2%	170 nM
CCCCCCCOC(=O)[C@@H]1C(C=O)=Cc2cc3c(cc2[C@H]1c1cc(OC)c(OC)c(OC)c1)OCO3	15.9%	0.6%	19.6%	82.3%	0.4%	42.6%	1000 nM	16.7%	inactive	29.2%	1000 nM	14.6%	29.6%	25.3%	23.2%	2500 nM
